Key:
[1] = Capacity factor of compound was determined by immobilized artificial membrane chromatography; assay type: ADME
Method in brief: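 Immobilized artificial membrane HPLC, isocratic 10 mM ammonium acetate pH 5.4 at 1.0 mL/min, detection by ESI-MS (pyridinium salts) or APCI-MS (dihydropyridine prodrugs). k'IAM = (tR compound − tR citric acid)/tR citric acid, citric acid serving as void marker.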

Mus musculus [2] = assay: Sleeping time of mice was determined after intravenous administration of compound at 15 umol/kg of Body Weight; assay type: functional
Method in brief: (§1)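 Swiss Webster mice (30 ± 2 g), 8–16 per group; 15 µmol/kg compound iv via tail vein in degassed saline, vehicle controls 1.5 mL/kg. Sodium pentobarbital 60 mg/kg ip after 10 min; sleeping time timed from loss to regain of righting reflex.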

[3] = Partition coefficient (logP); assay type: physicochemical; details: octanol/water
Mus musculus [4] = assay: Sleeping time decrease in mice was determined after intravenous administration of compound at 0.5 umol/kg of body weight; assay type: functional
Method in brief: (§2)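 Swiss Webster mice (30 ± 2 g), 8–16 per group, given compound iv via tail vein in degassed saline; controls received saline 1.5 mL/kg. Sodium pentobarbital 60 mg/kg ip 10 min later; sleeping time from loss to regain of righting reflex; decrease versus saline control, mean ± SEM.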

Mus musculus [5] = assay: Sleeping time decrease in mice was determined after intravenous administration of compound at 15 umol/kg of body weight; assay type: functional; method in brief: as §2
Mus musculus [6] = assay: Sleeping time decrease in mice was determined after intravenous administration of compound at 1 umol/kg of body weight; assay type: functional
Mus musculus [7] = assay: Sleeping time decrease in mice was determined after intravenous administration of compound at 5 umol/kg of body weight; assay type: functional; method in brief: as §2
Mus musculus [8] = assay: Sleeping time of mice was determined after intravenous administration of compound at 15 umol/kg of body weight; assay type: functional; method in brief: as §1
Mus musculus [9] = assay: Sleeping time decrease in mice was determined after intravenous administration of compound at 50 umol/kg of body weight; assay type: functional; method in brief: as §2
Rattus norvegicus = assay: Maximal changes in rat hippocampal acetylcholine concentration after administration of compound through a microdialysis probe; assay type: functional, Hippocampus
Method in brief: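 Male Sprague–Dawley rats (250–300 g), guide cannula in ventral hippocampus, probe (4 mm polycarbonate) inserted after 7 days. Perfused with artificial CSF plus 2 µM neostigmine at 2 µL/min; baseline is mean of three 20-min fractions. Compound perfused at 1 nmol/µL through probe; maximal ACh change expressed as % of baseline.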

[10] = target: T1, Thyrotropin-releasing hormone receptor (Rattus norvegicus, UniProt Q01717); assay: Inhibition of [3H][3-Me-His2]-TRH binding to thyrotropin releasing hormone receptor of rat forebrain
T1 sequence (Q01717 whole entry): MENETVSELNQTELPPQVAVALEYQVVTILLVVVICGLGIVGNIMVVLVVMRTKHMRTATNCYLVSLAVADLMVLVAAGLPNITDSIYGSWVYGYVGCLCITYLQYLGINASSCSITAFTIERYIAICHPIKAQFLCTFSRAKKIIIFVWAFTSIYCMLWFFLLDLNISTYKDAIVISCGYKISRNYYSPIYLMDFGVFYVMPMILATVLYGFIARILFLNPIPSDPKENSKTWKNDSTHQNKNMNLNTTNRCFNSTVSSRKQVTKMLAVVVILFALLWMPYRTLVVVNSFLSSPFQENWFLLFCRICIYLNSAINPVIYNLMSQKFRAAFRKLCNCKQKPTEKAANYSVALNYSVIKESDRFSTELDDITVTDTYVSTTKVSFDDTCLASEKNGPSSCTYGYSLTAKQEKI
Method in brief: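 Rat forebrain membrane suspension in 20 mM phosphate pH 7.4, incubated 180 min at 4 °C with 2 nM [3H][3-Me-His2]TRH and varying test concentrations. Nonspecific binding defined with 10 µM TRH; Ki reported.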

[11] = Half-life of compound in rat plasma was determined; assay type: ADME, cell-free
Method in brief: (§3)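 About 100 nmol compound per 1 mL rat plasma or 20% rat brain homogenate (0.1 M phosphate, pH 7.4), shaken at 37 °C. Aliquots taken at 2–90 min and quenched in ice-cold 5% acetic acid/acetonitrile, then centrifuged. Loss of compound followed by HPLC against standards in heat-denatured matrix; t1/2 from the decline.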

[12] = Half-life of compound in rat brain homogenate was determined; assay type: ADME, tissue-based; method in brief: as §3

| Compound | K''IAM [1] | Sleeping time (Mus musculus [2]) | logP [3] | Sleeping time (Mus musculus [4]) | Sleeping time (Mus musculus [5]) | Sleeping time (Mus musculus [6]) | Sleeping time (Mus musculus [7]) | Sleeping time (Mus musculus [8]) | Sleeping time (Mus musculus [9]) | Maximal change (Rattus norvegicus) | Ki [10] | half-life [11] | half-life [12] |
| --- | --- | --- | --- | --- | --- | --- | --- | --- | --- | --- | --- | --- | --- |
| NC(=O)C1=CN(CCC[C@H](NC(=O)[C@@H]2CCC(=O)N2)C(=O)N2CCC[C@H]2C(N)=O)C=CC1 | 1.47 | 58.1 min | -2.39 |  |  |  |  |  |  |  |  |  |  |
| NC(=O)C1=CN(CCCCC(NC(=O)[C@@H]2CCC(=O)N2)C(=O)N2CCC[C@H]2C(N)=O)C=CC1 (stereo partly specified) | 2.3 | 48.8 min | -1.94 |  |  |  |  |  |  |  |  |  |  |
| NC(=O)C1=CN(C[C@H](NC(=O)[C@@H]2CCC(=O)N2)C(=O)N2CCC[C@H]2C(N)=O)C=CC1 | 0.55 |  | -3.29 | 2.8 min | 23.2 min | 5.4 min | 14.1 min | 19.4 min | 24.2 min |  |  |  |  |
| NC(=O)C1=CN(CCC(NC(=O)[C@@H]2CCC(=O)N2)C(=O)N2CCC[C@H]2C(N)=O)C=CC1 (stereo partly specified) | 0.8 | 44.7 min | -2.84 |  |  |  |  |  |  |  |  |  |  |
| NC(=O)c1ccc[n+](CCC[C@H](NC(=O)[C@@H]2CCC(=O)N2)C(=O)N2CCC[C@H]2C(N)=O)c1 | 0.49 |  | -1.74 |  |  |  |  |  |  | 145% | > 10 µM |  |  |
| NC(=O)c1ccc[n+](C[C@H](NC(=O)[C@@H]2CCC(=O)N2)C(=O)N2CCC[C@H]2C(N)=O)c1.O=C([O-])C(F)(F)F | 0.3 | 75.9 min | -2.64 |  |  |  |  |  |  | 279% | > 10 µM |  |  |
| NC(=O)c1ccc[n+](CCCC[C@H](NC(=O)[C@@H]2CCC(=O)N2)C(=O)N2CCC[C@H]2C(N)=O)c1 | 0.6 |  | -1.29 |  |  |  |  |  |  | 242% | > 10 µM |  |  |
| NC(=O)c1ccc[n+](CC[C@H](NC(=O)[C@@H]2CCC(=O)N2)C(=O)N2CCC[C@H]2C(N)=O)c1 | 0.42 |  | -2.18 |  |  |  |  |  |  | 216% | > 10 µM |  |  |
| NC(=O)[C@@H]1CCCN1C(=O)[C@H](Cc1cnc[nH]1)NC(=O)[C@@H]1CCC(=O)N1 [PROTIRELIN] | 0.51 | 26 min | -1.74 |  |  |  |  |  |  | 394% | 0.0423 µM | 11 min | 16 min |

Source: ChEMBL document CHEMBL1137824, “Centrally acting and metabolically stable thyrotropin-releasing hormone analogues by replacement of histidine with substituted pyridinium” (J Med Chem, 2004)
